Results published in ChEMBL document CHEMBL4513216, “Probing the Open Global Health Chemical Diversity Library for Multistage-Active Starting Points for Next-Generation Antimalarials” (ACS Infect Dis, 2020).

Assay: Toxicity liver stage against HepG2, at 10uM
Assay type: cell-based
Design: test concentration 10 uM, cell line HepG2-A16-CD81EGFP
Details: human, HepG2-A16-CD81EGFP cells; read-out: INHIBITION
Summary of the method: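 Uninfected HepG2-A16-CD81EGFP cells, 3 × 10^3 per well, 1536-well, plated on prespotted compound at 10 μM final, parasite-free screening media added to match infected plates; puromycin 10 μM positive, DMSO 0.5% negative; run in parallel with 48 h PbLuc assay at 37 °C, 5% CO2; viability by CellTiter-Glo luminescence, normalized to controls.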

Row | Compound | cytotoxicity at 10 µM [%]
1 | Cc1cnc(N2C[C@@H]3[C@@H](C2)OCC(=O)N3CC2CC2)nc1 | -0.357
2 | O=C(c1ncccn1)N1C[C@@H]2CN(CC3CC3)CCO[C@@H]2C1 | 6.99
3 | CCOCc1ncn2c1CN(C(=O)Nc1cccc(C)c1)CC2 | -8.92
4 | O=C(C1=CCCC1)N1C[C@H](Oc2cccnc2)[C@H]2OCCC[C@H]21 | -8.42
5 | CN(Cc1ccccn1)C1COC2(CCN(Cc3nccs3)CC2)C1 (stereo not given) | -16.2
6 | Cc1ccc(-c2noc(C3CCN3C(=O)c3c(C)noc3C)n2)s1 (stereo not given) | 6.09
7 | C=Cn1cc(CN2CCC(c3ncc(Cl)cc3S(C)(=O)=O)CC2)c(C)n1 | 7.38
8 | O=C(CCn1ccnc1)N1CC[C@H](Oc2ccc(F)cc2)[C@@H](O)CC1 | -3.06
9 | CCn1nccc1CN(C)C(=O)Cn1nc(C)cc1C | 6.18
10 | Cc1nc(COC(=O)c2cccnc2C)no1 | -0.2
11 | CCN(Cc1ccoc1)C(=O)Nc1ccccc1CN1CCOCC1 | -14.8
12 | CC(NC(=O)c1ccc2c(c1)COC2)c1cccc(N2CCOC2=O)c1 (stereo not given) | 14.9
13 | CNS(=O)(=O)CC(=O)N(C1CC1)C1Cc2ccccc2C1 | 3.45
14 | O=C(NCc1nnc2ccccn12)N1CCOC(c2ccsc2)C1 (stereo not given) | 0.305
15 | CCn1cc(CNc2ccc(Br)c(OC)c2)cn1 | 5.42
16 | Cc1ccc(C(=O)NCc2ccc(N(C)C)cc2)cn1 | -6.23
17 | CN(C)c1nccc(N(C)Cc2ncnn2C)n1 | 6.09
18 | O=C(CN1CCSC(c2ccccc2)C1)NCc1ccccn1 (stereo not given) | 14.5
19 | O=C1CCCN1c1cccc(CNCc2cc(F)ccc2F)c1 | 15.8
20 | Cc1cc(C)n(CC2CCCN2C(=O)Cc2cn3ccccc3n2)n1 (stereo not given) | 2.47
21 | CC(Cn1cccn1)NC(=O)Nc1ccc(N(C)C)nc1 (stereo not given) | 14.4
22 | CN(C)C(=O)CCC1CCCN(Cc2cccc(-c3ccccn3)c2)C1 (stereo not given) | 3.45
23 | CN(CC1=CCCN(Cc2cccc(C#N)c2)C1)C(=O)c1ccco1 | -5.15

Row | Compound | cytotoxicity at 10 µM [%]
24 | COCCN1CCN(Cc2ccc(C(C)=O)cc2)[C@H]2CS(=O)(=O)C[C@H]21 | -0.571
25 | CCc1cc(NCC(N)=O)nc(N2CCCCC2)n1 | 9.95
26 | O=C(NCCn1ccnc1-c1cc2n(n1)CCCNC2)c1ccncc1 | -1.84
27 | COc1ccc(C)cc1-n1cnnc1C1CC(=O)N(C)C1 (stereo not given) | -9.25
28 | Cc1nc(CN(C)Cc2cnc(N3CCOCC3)s2)no1 | 1.87
29 | COCc1nc(Cn2c(C)cc(C(F)(F)F)cc2=O)no1 | -2.74
30 | COc1cc(C)ccc1C(=O)N1CCC2(CCC(=O)N(C(C)C)C2)CC1 | 3.76
31 | COCCc1ncc(CN2CCC(Oc3ccccc3C)CC2)cn1 | 4.67
32 | O=C(Cc1ccc2c(c1)CCCC2)NCCNc1cnccn1 | -0.882
33 | Cc1noc(NC(=O)c2ccc(Br)o2)n1 | -3.75
34 | COc1ccnc(N2CCN(C(=O)CN3CCOCC3)CC2)n1 | -0.819
35 | O=C(NCCOc1ccc2c(c1)OCO2)C1CC(=O)N(C2CC2)C1 (stereo not given) | -6.75
36 | O=C(c1cnn(-c2ccccc2Cl)c1)N1CCN(CCO)CC1 | -4.26
37 | COc1c(C2CCCN2CC(=O)Nc2nc(C)cs2)c(C)nn1C (stereo not given) | -6.76
38 | CCN1CCC(NC(=O)CN2CCCCC2Cn2cc(C)cn2)CC1 (stereo not given) | 0.144
39 | Cc1cc(C)c(CNC(=O)N2CCCC2c2ccccc2)c(=O)[nH]1 (stereo not given) | -0.818
40 | Cc1nc(CN(C)C2CCN(CCCOc3ccccc3)C2)no1 (stereo not given) | -9.26
41 | Cc1cnn(CC2CN(Cc3nc(N)c4ccccc4n3)CCO2)c1 (stereo not given) | 5.9
42 | Cc1cc(F)ccc1S(=O)(=O)NCc1cccc(C(=O)N2CCCC2)c1 | -1.2
43 | O=C(C1CCOCC1)N1C[C@@H]2C[C@@H](c3nc(C4CC4)cs3)O[C@@H]2C1 | -10.1
44 | Cn1nnc2c1C(COCc1ccccn1)CN(C(=O)c1cccs1)C2 (stereo not given) | -11.2
45 | c1cc(CN2C[C@@H]3OCCN(CCN4CCCC4)[C@@H]3C2)ccn1 | 3.39
